One series concerns RS4-11. Briefly: Antiproliferative activity against human RS4:11 cells assessed as growth inhibition at 20 uM after 48 hrs by CCK-8 assay relative to control. The series is classed as functional. As to conditions: for inhibition of growth at 20 µM: RS4-11, 48 h, read-out: GI. In short, it runs like this: (§1)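 Single-dose screen at 20 μM in RS4;11 (human ALL), HL-60 (human promyelocytic leukemia) and HEK293T (normal-cell model). Cells exposed 48 h, viability read by CCK-8, growth inhibition ratio expressed relative to control.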

The next series deals with HL-60. The series is described as follows: Antiproliferative activity against human HL60 cells assessed as growth inhibition at 20 uM after 48 hrs by CCK-8 assay relative to control. As to conditions: HL-60, 48 h, read-out: GI. Format: functional. In short, it runs like this:
as §1
A general note: Formazan colour is commonly taken as a measure of viable cells.

Series [1] can be described thus: Cytotoxicity against HEK293T cells assessed as growth inhibition at 20 uM after 48 hrs by CCK8 assay relative to control. As to conditions: human, HEK293T cells; read-out: GI. Format: cell-based, HEK-293T. In short, it runs like this: as §1

Activity calls are given as the source filed them. The rule behind the calls is not given here.

In the case of `Cc1nnc(NC(=O)/C(C#N)=C/c2cccc(OS(C)(=O)=O)c2)s1`, the inhibition of growth at 20 µM in the series on RS4-11 was found to be 33%; with HL-60 it was 20%. Also, in series [1], the inhibition at 48 h, 20 µM was determined as 20%.
Take `N#C/C(=C\c1ccccc1OS(=O)(=O)c1ccc(Cl)cc1)C(=O)Nc1nnc(-c2cccs2)s1`: the inhibition of growth at 20 µM with RS4-11 is 22%; with HL-60, 17%. In series [1], the inhibition at 48 h, 20 µM was determined as 46%.
On the same counts, the results for `N#C/C(=C\c1ccccc1OS(=O)(=O)c1ccccc1[N+](=O)[O-])C(=O)Nc1nnc(Cc2ccc(F)cc2)s1` are 61%, 35% and 6%.
On the same counts, the results for `N#C/C(=C\c1ccccc1OS(=O)(=O)c1ccc([N+](=O)[O-])cc1)C(=O)Nc1nnc(Cc2cccc3ccccc23)s1` are 58%, 18% and 25%.
On the same counts, the results for `N#C/C(=C\c1ccccc1OS(=O)(=O)c1ccc([N+](=O)[O-])cc1)C(=O)Nc1nnc(Cc2ccc(F)cc2)s1` are 55%, 18% and 8%.
As for `N#C/C(=C\c1ccccc1OS(=O)(=O)c1ccc(F)cc1)C(=O)Nc1nnc(Cc2cccc(F)c2)s1`, the figures for the inhibition of growth at 20 µM with RS4-11 and with HL-60 were 72% and 22%, respectively. Besides, in series [1], the inhibition at 48 h, 20 µM came out at 17%.
The corresponding values for `Cc1ccc(S(=O)(=O)Oc2cccc(/C=C(\C#N)C(=O)Nc3nnc(-c4ccccc4Cl)s3)c2)cc1` are 44%, 67% and 55%.
On the same counts, the results for `N#C/C(=C\c1ccccc1OS(=O)(=O)c1ccc(F)cc1)C(=O)Nc1nnc(Cc2cccc3ccccc23)s1` are 68%, 12% and 15%.
On the same counts, the results for `Cc1ccc(S(=O)(=O)Oc2ccccc2/C=C(\C#N)C(=O)Nc2nnc(Cc3cccc(F)c3)s2)cc1` are 56%, 11% and 9%.
On to `N#C/C(=C\c1ccccc1OS(=O)(=O)c1ccc([N+](=O)[O-])cc1)C(=O)Nc1nnc(Cc2ccc(Cl)cc2)s1`, for which the inhibition of growth at 20 µM in the series on RS4-11 is 66%; in the series with HL-60, 34%. In addition, in series [1], the inhibition at 48 h, 20 µM came out at 19%.
On the same counts, the results for `N#C/C(=C\c1ccccc1OS(=O)(=O)c1ccc(Cl)cc1)C(=O)Nc1nnc(Cc2ccc(F)cc2)s1` are 68%, 20% and 6%.
On the same counts, the results for `N#C/C(=C\c1ccccc1OS(=O)(=O)c1ccc(Cl)cc1)C(=O)Nc1nnc(Cc2ccc(Cl)cc2)s1` are 64%, 15% and 14%.
As to `N#C/C(=C\c1ccccc1OS(=O)(=O)c1ccc(Cl)cc1)C(=O)Nc1nnc(Cc2cccc(F)c2)s1`, the figures for the inhibition of growth at 20 µM with RS4-11 and in the series on HL-60 were 71% and 42%, respectively. Further, the inhibition at 48 h, 20 µM in series [1] is 29%.
On the same counts, the results for `Cc1ccc(S(=O)(=O)Oc2ccccc2/C=C(\C#N)C(=O)Nc2nnc(Cc3ccc(Cl)cc3)s2)cc1` are 69%, 15% and 20%.
Turning to `N#C/C(=C\c1cccc(OS(=O)(=O)c2cccs2)c1)C(=O)Nc1nnc(-c2cccs2)s1`, in the series on RS4-11, the “growth inhibition (GI)” value was “inactive”. Also, in the series on HL-60, the inhibition of growth at 20 µM amounted to 30%. Also, the inhibition at 48 h, 20 µM in series [1] worked out at 50%.
For the compound `N#C/C(=C\c1ccccc1OS(=O)(=O)c1ccc(Cl)cc1)C(=O)Nc1nnc(Cc2cccc3ccccc23)s1`, the results for the inhibition of growth at 20 µM in the series with RS4-11 and in the series with HL-60 were 68% and 15%, respectively. Further, the inhibition at 48 h, 20 µM in series [1] was found to be 16%.

These data come from ChEMBL document CHEMBL4627348, “Synthesis of (1,3,4-thiadiazol-2-yl)-acrylamide derivatives as potential antitumor agents against acute leukemia cells” (Bioorg Med Chem Lett, 2020).
